The source made the active and inactive calls. No cut-off for these calls is given here.

In assay [1] the target is T1, DNA topoisomerase 2-alpha (Homo sapiens, UniProt P11388). Put plainly: Inhibition of purified human topoisomerase 2-mediated relaxation of supercoiled pBR322 DNA at 20 uM incubated for 30 mins by agarose gel electrophoresis. Put shortly: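 Reactions contained 0.2 μg supercoiled pBR322 in 50 mM Tris-HCl pH 8.0, 150 mM NaCl, 10 mM MgCl2, 0.5 mM DTT, 30 μg/ml BSA, normally 2 mM ATP (1, 2 or 4 mM in ATP-competition runs). Started with 1 U human Topo II, 30 min at 37 °C, stopped with sarcosyl buffer, run on 1% agarose 1.5 h at 75 V, gel-stained and imaged under UV.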

Assay [2] has as its system HL-60. Put plainly: Induction of apoptosis in human HL60 cells assessed as viable cells at 0.5 uM after 24 hrs by annexin V-FITC/propidium iodide staining-based flow cytometric analysis (reference value: 97.75%). It is filed as functional. Conditions: HL-60, 24 h, read-out: Activity. Put shortly: (§1)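 HL-60 cells at 5.0 × 10^5 cells/ml treated for 12 h (0.5–2 μM) or 24 h (0.25–1 μM), washed twice in cold PBS, resuspended in binding buffer, stained with annexin V-FITC and propidium iodide for 15 min in the dark, analysed by flow cytometry within 1 h; quadrants define live, early and late apoptotic cells. Three repeats.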
(In flow cytometry, cells or beads pass a laser one at a time.)

The subject of assay [3] is HL-60. Put plainly: Induction of apoptosis in human HL60 cells assessed as viable cells at 0.5 uM after 12 hrs by annexin V-FITC/propidium iodide staining-based flow cytometric analysis (reference value: 99.12 to 99.33%). Format: functional. Conditions: HL-60, 12 h, read-out: Activity. Put shortly:
as §1

For assay [4], the system named is HL-60. Put plainly: Induction of apoptosis in human HL60 cells assessed as viable cells at 1 uM after 24 hrs by annexin V-FITC/propidium iodide staining-based flow cytometric analysis (reference value: 97.75%). As to conditions: HL-60, 24 h, read-out: Activity. Format: functional. Put shortly:
as §1

In assay [5] the test system is HL-60. Put plainly: Induction of apoptosis in human HL60 cells assessed as early apoptotic cells at 1 uM after 12 hrs by annexin V-FITC/propidium iodide staining-based flow cytometric analysis (reference value: 0.38 to 0.55%). Format: functional. Put shortly:
as §1

The test system of assay [6] is HL-60. Kind of assay: Induction of apoptosis in human HL60 cells assessed as late apoptotic cells at 0.5 uM after 12 hrs by annexin V-FITC/propidium iodide staining-based flow cytometric analysis (reference value: 0.17 to 0.18%). It is filed as functional. Put shortly:
as §1

The test system of assay [7] is HL-60. Put plainly: Induction of apoptosis in human HL60 cells assessed as dead cells at 2 uM after 12 hrs by annexin V-FITC/propidium iodide staining-based flow cytometric analysis (reference value: 0.12 to 0.15%). Format: functional.
Another assay deals with K562. Put plainly: Antiproliferative activity against human K562 cells after 48 hrs by MTT assay. Format: functional, cell-based. Conditions: K562, 48 h. Put shortly: (§2)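 Cells seeded at 5000 per well and left overnight, then exposed to increasing concentrations (0-50 μM) for 48 h. […] HL-60/MX2 is a mitoxantrone-selected HL-60 derivative with reduced Topo IIα/β.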
For assay [8], the system named is HL-60. Kind of assay: Induction of apoptosis in human HL60 cells assessed as early apoptotic cells at 0.25 uM after 24 hrs by annexin V-FITC/propidium iodide staining-based flow cytometric analysis (reference value: 0.5%). Format: functional. Put shortly:
as §1

The test system of assay [9] is HL-60. Put plainly: Induction of apoptosis in human HL60 cells assessed as early apoptotic cells at 1 uM after 24 hrs by annexin V-FITC/propidium iodide staining-based flow cytometric analysis (reference value: 0.5%). Format: functional. Put shortly: as §1
The test system of assay [10] is HL-60. Put plainly: Induction of apoptosis in human HL60 cells assessed as dead cells at 0.5 uM after 12 hrs by annexin V-FITC/propidium iodide staining-based flow cytometric analysis (reference value: 0.12 to 0.15%). It is filed as functional.
Assay [11] has as its system HL-60. Put plainly: Induction of apoptosis in human HL60 cells assessed as dead cells at 1 uM after 24 hrs by annexin V-FITC/propidium iodide staining-based flow cytometric analysis (reference value: 0.12%). It is filed as functional.
The target in assay [12] is T1, DNA topoisomerase 2-alpha. Kind of assay: Inhibition of purified human topoisomerase 2 catalytic activity using supercoiled pBR322 DNA as substrate assessed as inhibition of etoposide-induced linear DNA formation at 20 uM pre-incubated before etoposide addition by agarose gel electrophoresis. Put shortly:
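Human Topo II (6 units) with 0.1 μg supercoiled pBR322 in 50 mM Tris-HCl pH 8.0, 150 mM NaCl, 10 mM MgCl2, 2 mM ATP, 0.5 mM DTT, 30 μg/ml BSA; compounds at 20 μM, etoposide 100 μM. After 6 min at 37 °C, complexes trapped with SDS then EDTA, proteinase K 30 min at 45 °C, heated 72 °C 2 min, run on 1% agarose; linear DNA scored. Antagonism tested by compound pretreatment before etoposide.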

Assay [13] has as its system HL-60. Kind of assay: Induction of apoptosis in human HL60 cells assessed as dead cells at 0.25 uM after 24 hrs by annexin V-FITC/propidium iodide staining-based flow cytometric analysis (reference value: 0.12%). Format: functional.
In another assay the test system is A549. Kind of assay: Antiproliferative activity against human A549 cells after 48 hrs by MTT assay. It is filed as functional, cell-based. Conditions: A549, 48 h. Put shortly: as §2
Another assay concerns HeLa. Kind of assay: Antiproliferative activity against human HeLa cells after 48 hrs by MTT assay. Format: functional, cell-based. Put shortly:
as §2
(Formazan colour is commonly taken as a measure of viable cells.)

Assay [14] concerns HL-60. Kind of assay: Induction of apoptosis in human HL60 cells assessed as early apoptotic cells at 0.5 uM after 12 hrs by annexin V-FITC/propidium iodide staining-based flow cytometric analysis (reference value: 0.38 to 0.55%). It is filed as functional. Put shortly: as §1
Assay [15] can be described thus: Antiproliferative activity against human MDA-MB-201 cells after 48 hrs by MTT assay. Format: functional, cell-based. Put shortly:
as §2

The test system of assay [16] is HL-60. Kind of assay: Induction of apoptosis in human HL60 cells assessed as late apoptotic cells at 1 uM after 24 hrs by annexin V-FITC/propidium iodide staining-based flow cytometric analysis (reference value: 1.64%). It is filed as functional. Put shortly: as §1
Assay [17] has as its system HL-60. Put plainly: Induction of apoptosis in human HL60 cells assessed as early apoptotic cells at 2 uM after 12 hrs by annexin V-FITC/propidium iodide staining-based flow cytometric analysis (reference value: 0.38 to 0.55%). Format: functional. Put shortly: as §1

T1 sequence (P11388 whole entry): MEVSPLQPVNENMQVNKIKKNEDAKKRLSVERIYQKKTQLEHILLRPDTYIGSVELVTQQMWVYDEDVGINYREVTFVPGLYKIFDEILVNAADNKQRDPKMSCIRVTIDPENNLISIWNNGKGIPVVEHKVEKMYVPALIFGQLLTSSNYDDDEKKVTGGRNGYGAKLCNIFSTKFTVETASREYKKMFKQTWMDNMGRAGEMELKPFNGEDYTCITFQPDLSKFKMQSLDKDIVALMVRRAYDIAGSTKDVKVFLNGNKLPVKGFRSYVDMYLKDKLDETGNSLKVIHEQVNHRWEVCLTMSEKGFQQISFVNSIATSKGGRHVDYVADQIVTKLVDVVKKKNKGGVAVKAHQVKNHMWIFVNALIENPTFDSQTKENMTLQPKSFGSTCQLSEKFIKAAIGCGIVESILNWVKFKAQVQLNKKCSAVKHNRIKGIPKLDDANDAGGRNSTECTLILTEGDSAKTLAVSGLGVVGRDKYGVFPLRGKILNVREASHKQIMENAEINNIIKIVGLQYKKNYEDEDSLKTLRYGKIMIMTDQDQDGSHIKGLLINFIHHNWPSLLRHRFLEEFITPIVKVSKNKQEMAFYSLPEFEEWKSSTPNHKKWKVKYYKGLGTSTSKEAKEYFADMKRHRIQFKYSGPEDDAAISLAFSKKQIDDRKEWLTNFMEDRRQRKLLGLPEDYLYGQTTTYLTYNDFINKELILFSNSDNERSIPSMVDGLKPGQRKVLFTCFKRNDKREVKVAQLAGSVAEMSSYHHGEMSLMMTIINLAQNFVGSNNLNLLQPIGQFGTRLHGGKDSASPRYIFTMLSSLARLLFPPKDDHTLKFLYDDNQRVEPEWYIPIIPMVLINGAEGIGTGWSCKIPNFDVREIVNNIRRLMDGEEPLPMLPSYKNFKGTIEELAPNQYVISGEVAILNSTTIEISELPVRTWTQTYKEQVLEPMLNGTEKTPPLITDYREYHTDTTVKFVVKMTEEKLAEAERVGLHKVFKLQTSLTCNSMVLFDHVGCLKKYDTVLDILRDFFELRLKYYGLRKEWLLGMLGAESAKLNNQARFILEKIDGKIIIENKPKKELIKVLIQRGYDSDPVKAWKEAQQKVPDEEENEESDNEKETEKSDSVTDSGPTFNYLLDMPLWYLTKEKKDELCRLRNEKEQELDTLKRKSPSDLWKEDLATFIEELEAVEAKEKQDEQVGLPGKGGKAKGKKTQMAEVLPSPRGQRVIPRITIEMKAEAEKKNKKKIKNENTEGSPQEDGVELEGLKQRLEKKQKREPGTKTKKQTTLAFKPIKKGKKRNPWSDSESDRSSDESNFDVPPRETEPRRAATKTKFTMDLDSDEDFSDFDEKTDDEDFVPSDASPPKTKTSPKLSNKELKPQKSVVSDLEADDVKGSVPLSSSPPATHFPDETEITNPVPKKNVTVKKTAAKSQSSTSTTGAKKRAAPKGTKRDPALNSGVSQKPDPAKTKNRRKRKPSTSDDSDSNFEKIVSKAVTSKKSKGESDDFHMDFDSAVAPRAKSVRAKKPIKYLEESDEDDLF

For orientation: IC50 means the concentration at which inhibition is half-maximal. High values mean weaker potency, low ones greater potency. As to `CCN(CC)CCCCn1c(N)c(-c2nc3ccccc3[nH]2)c2nc(C#N)c(C#N)nc21`, the inhibition entry in assay [1] and in assay [12] was “Active” each time. The viability at 0.5 µM in the assay on HL-60 [2] is 78.7%; with HL-60 [3], 99.3%. Also, the viability at 1 µM in the assay with HL-60 [4] was found to be 32.9%. The Activity in the assay on HL-60 [5] came out at 1.39%; in the assay with HL-60 [6] it was 0.21%; with HL-60 [7], 1.36%; in the assay with HL-60 [8] it was 0.35%; in the assay with HL-60 [9], 9.38%; in the assay with HL-60 [10], 0.1%. Also, the Activity in the assay on HL-60 [11] turned out to be 12.63%; with HL-60 [13], 0.07%; in the assay with HL-60 [14], 0.35%; with HL-60 [16], 45.05%; with HL-60 [17], 6.62%. Also, the IC50 amounted to 1.44 µM with K562, 5.75 µM in the assay on A549, 10.1 µM in the assay on HeLa and 0.64 µM in assay [15].

As for `CN(C)CCCCn1c(N)c(-c2nc3ccccc3[nH]2)c2nc(C#N)c(C#N)nc21`, the inhibition entry in assay [1] and in [12] was “Active” each time. Besides, the viability at 0.5 µM with HL-60 [2] stood at 13.9%; in the assay on HL-60 [3], 99.3%. In addition, the viability at 1 µM with HL-60 [4] turned out to be 0.65%. Also, the Activity was found to be 0.82% in the assay with HL-60 [5]; 0.21% in the assay with HL-60 [6]; 1.96% in the assay with HL-60 [7]; 0.54% with HL-60 [8]; 0.53% in the assay on HL-60 [9]; 0.05% in the assay on HL-60 [10]. The Activity in the assay on HL-60 [11] was 8.31%; with HL-60 [13], 0.03%; with HL-60 [14], 0.46%; in the assay on HL-60 [16], 90.51%; in the assay with HL-60 [17] it was 5.8%. Moreover, the IC50 amounted to 1.43 µM with K562, 8.24 µM in the assay with A549, 11.2 µM in the assay with HeLa and 0.53 µM in assay [15].

The record behind these values is ChEMBL document CHEMBL3758120, “Synthesis and Mechanism Studies of 1,3-Benzoazolyl Substituted Pyrrolo[2,3-b]pyrazine Derivatives as Nonintercalative Topoisomerase II Catalytic Inhibitors” (J Med Chem, 2016).
